Reference: article PMC12840579 (Biomedicine & pharmacotherapy = Biomedecine & …, 2025)
Blank lines part the entries; values can stand above or below the molecule they belong to.

Columns and labels:
[1] = biological target: T1, ADAM10 (Homo sapiens, UniProt O14672); assay: ADAM10 fluorogenic proteolytic activity assay; type: biochemical; conditions: GM6001 10 μM
T1 sequence (O14672 214-748): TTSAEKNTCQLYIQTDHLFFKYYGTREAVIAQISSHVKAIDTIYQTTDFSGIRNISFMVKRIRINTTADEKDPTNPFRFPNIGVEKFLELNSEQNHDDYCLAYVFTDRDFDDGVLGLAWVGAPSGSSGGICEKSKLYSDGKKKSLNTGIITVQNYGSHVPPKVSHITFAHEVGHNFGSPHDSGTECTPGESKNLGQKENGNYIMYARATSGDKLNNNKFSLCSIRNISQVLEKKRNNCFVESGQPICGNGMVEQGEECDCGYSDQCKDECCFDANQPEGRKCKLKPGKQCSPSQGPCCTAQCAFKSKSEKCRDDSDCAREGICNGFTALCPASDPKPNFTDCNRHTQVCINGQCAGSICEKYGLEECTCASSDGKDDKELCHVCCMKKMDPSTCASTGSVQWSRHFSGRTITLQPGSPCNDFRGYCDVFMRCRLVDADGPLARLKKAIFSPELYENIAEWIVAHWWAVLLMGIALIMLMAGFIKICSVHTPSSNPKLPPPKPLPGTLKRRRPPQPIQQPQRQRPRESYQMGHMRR
Outline: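 Recombinant ADAM10 from a fluorogenic assay kit, pre-incubated with test compound at the indicated concentrations for 30 min at room temperature, then substrate added. Substrate cleavage read by fluorescence (ex 485 nm, em 530 nm). GM6001 was the positive control. Triplicate runs, mean ± SEM (n = 3).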

[2] = biological target: ADAM17 (Homo sapiens, UniProt P78536); assay: ADAM17 fluorogenic proteolytic activity assay; type: biochemical; conditions: GM6001 10 μM
[3] = tested on: wild-type HEK293 cells lacking TREM2/DAP12 expression; assay: Intracellular calcium measurement; type: cell-based, human
Outline: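 Wild-type HEK293 cells lacking TREM2/DAP12 were grown in 96-well clear-bottom black plates. They were loaded for 1 h with Fluo-4 NW dye in 100 μL assay buffer, then test compound was added. Fluorescence was captured on an automated imaging system. Ionomycin served as the control for intact calcium signalling.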

[4] = tested on: TREM2 signaling (SYK phosphorylation Y525/526) in HEK293-hTREM2/DAP12 cells; assay: Phospho-SYK AlphaLISA in HEK293-hTREM2/DAP12 cells; type: cell-based, human
Outline: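 HEK-hTREM2/DAP12 cells were seeded at 5 × 10⁴ per well in DMEM with 10% FBS and held 24 h at 37 °C, 5% CO2. Medium was replaced with compound in complete medium, DMSO as vehicle. Time course: 25 μM for 5, 15, 30 or 60 min. Dose series: 5–100 μM final for 60 min. Kit-lysed cells were assayed for pSYK Y525/526 by two-antibody bead AlphaLISA; 3 independent experiments, n=6 per condition, mean ± SEM.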

[5] = tested on: BV2 murine microglial cells; assay: Phagocytosis assay with fluorescent latex beads; type: cell-based; conditions: 25 μM, 30 min before beads (30 min)
Outline: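 Murine BV2 microglia were serum-starved, then exposed to 25 μM test compound or DMSO vehicle for 30 min. Green fluorescent latex beads were added for a further 30 min at 37 °C. Cells were washed with ice-cold PBS, fixed in 4% PFA, immunostained for IBA1 and imaged by fluorescence microscopy. A phagocytic cell was an IBA1+ cell with ≥1 internalised bead, expressed as % of vehicle; mean ± SEM (n = 3).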

[6] = 25 μM, time-course 5-60 minutes

Sequence of ADAM17 (P78536 215-824): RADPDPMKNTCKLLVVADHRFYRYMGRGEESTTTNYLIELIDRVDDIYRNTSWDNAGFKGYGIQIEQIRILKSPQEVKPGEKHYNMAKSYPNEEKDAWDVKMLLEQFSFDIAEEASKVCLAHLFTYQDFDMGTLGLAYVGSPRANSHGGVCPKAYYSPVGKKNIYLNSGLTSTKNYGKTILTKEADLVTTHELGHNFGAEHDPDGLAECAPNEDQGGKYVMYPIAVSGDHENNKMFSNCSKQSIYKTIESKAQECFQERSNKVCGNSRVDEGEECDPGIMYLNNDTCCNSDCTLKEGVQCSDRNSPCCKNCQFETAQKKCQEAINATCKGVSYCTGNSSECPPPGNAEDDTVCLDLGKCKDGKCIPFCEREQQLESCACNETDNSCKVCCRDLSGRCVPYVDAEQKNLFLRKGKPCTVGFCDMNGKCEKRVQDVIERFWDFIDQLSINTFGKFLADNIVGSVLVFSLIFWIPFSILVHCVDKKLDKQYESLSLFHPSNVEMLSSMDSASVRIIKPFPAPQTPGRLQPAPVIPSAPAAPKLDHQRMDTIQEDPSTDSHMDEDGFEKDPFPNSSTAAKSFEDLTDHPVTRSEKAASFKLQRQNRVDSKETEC

effect on ADAM10 protease activity (positive control) [1]: potently inhibited | effect on ADAM17 protease activity (positive control) [2]: potently inhibited
Molecule: CNC(=O)[C@H](Cc1c[nH]c2ccccc12)NC(=O)[C@@H](CC(=O)NO)CC(C)C [GM6001]

Molecule: C[C@H](CCC(=O)O)C[C@H](C)C[C@H](C)C(=O)/C=C(\O)[C@H](C)C[C@H](C)C/C=C/[C@@H](C)[C@@H](O)[C@@H](C)[C@@H](O)C[C@@H]1CC[C@@](C)([C@H]2CC[C@@](C)([C@@H](C)O)O2)O1 [ionomycin]
calcium response in wild-type cells ([3]; ionomycin 10 μM): ~ 8 fold

Molecule: VG-3927
time at which SYK phosphorylation is first detected [4, 6]: 5 min | time of peak SYK phosphorylation [4, 6]: 60 min | concentration of maximal SYK phosphorylation ([4]; 60 minutes treatment, 5-100 μM): 25 µM | lowest concentration with SYK phosphorylation ([4]; 60 minutes treatment, 5-100 μM): 5 µM | calcium mobilization in wild-type cells ([3]; VG-3927 30 μM): neither VG-3927 (30 μM) nor As48 (100 μM) elicited any detectable calcium mobilization | increase in proportion of phagocytic cells vs vehicle [5]: approximately 45%
